Runt-CBFb FRET: blocks binding of human RUNX1 Runt domain to CBFb. Q01196+Q13951. 0.46% of 220,000 active. inhibition, % at 20 µM. Cerulean-Runt/Venus-CBFb FRET ratio 530/480, 1 h;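 active = inhibition over about 50% at 20 µM in the single-dose screen, limit read from the data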;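 note: 0% = DMSO wells and 100% = excess unlabeled CBFb competitor control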
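Measured by: fluorescence energy transfer, 422 nm excitation, 530/480 nm emission; Assay system: Cerulean-Runt domain; Medium: Tris pH 7.5 buffer with BSA; Measure: loss of energy transfer signal; Controls: 5 µM unlabeled CBFb as full-inhibition high control; Incubation: protein complex preformed 1 h, compound exposure 1 h, room temperature, dark.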
RBBP9 inhibitor: inhibitors of human serine hydrolase RBBP9; recombinant RBBP9, FP-Rh probe fluorescence polarization; inhibition, % at 7.94 µM; 0.2% of 220,000 active; AID 1515;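 active = inhibition above the campaign mean of all tested compounds plus 3 SD, cut at about 14% in these data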;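 note: plate controls were DMSO wells with RBBP9 for no effect and wells lacking RBBP9 protein for full effect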
Target sequence (O75884 whole entry, looked up): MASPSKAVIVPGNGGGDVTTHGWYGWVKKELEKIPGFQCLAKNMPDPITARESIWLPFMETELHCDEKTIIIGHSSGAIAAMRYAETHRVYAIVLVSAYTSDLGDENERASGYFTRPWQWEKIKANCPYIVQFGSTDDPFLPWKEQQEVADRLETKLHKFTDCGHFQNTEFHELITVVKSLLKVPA
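Controls: DMSO-treated enzyme wells and wells lacking RBBP9 | Material: RBBP9 protein | Technique: Fluorescence polarization | Replication: Single well per compound, no replicates | Buffer or medium: Tris-NaCl-Pluronic buffer, pH 8.0 | Timing: 30 min compound preincubation, 45 min probe labeling, 25 °C | Read-out basis: Percent inhibition from mP, scaled between DMSO and no-protein wells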
M18AAP inhibitor: PfM18AAP enzyme inhibition; inhibition, % at 7.35 µM; 1.2% of 290,000 active; recombinant PfM18AAP, H-Glu-NHMec fluorogenic cleavage; AID 1822;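 active = inhibition above the campaign mean inhibition over all tested compounds plus 3 SD, cut at about 28% in these data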;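 note: 0% = plate median of test compound wells and 100% = 2 mM ZnCl2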
RanGTP-Imp inh: disruptors of Ran-importin-beta complex formation – biochemical, FRET, CFP-Ran, YFP-importin-beta, homogeneous, primary screen; cell-free CFP-Ran/YFP-importin-beta FRET ratio; inhibition, % (no concentration beside the values); 1.1% of 300,000 active; AID 2216;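 active = more than half of the replicate wells show a fall in the fluorescence ratio signal beyond about 16%, limit read from the data, passing the limit was not always enough; inconclusive = exactly half of the replicate wells pass the set limit; inactive = fewer than half of replicates pass the limit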;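 note: 0% = DMSO wells and 100% = Ran loaded with GDP instead of GTP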
Hck Nef HTS: human Hck-Nef kinase inhibition; P08631; Recombinant Hck-YEEI plus Nef, Z-Lyte FRET kinase assay; inhibition, % at 20 µM; 0.68% of 220,000 active; AID 463187;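 active = Hck-Nef kinase inhibition above about 50%, limit read from the data; inactive = inhibition below that limit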;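 note: 0% = DMSO with Hck plus Nef and 100% = Hck alone without Nef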
Target sequence (P08631 whole entry, looked up): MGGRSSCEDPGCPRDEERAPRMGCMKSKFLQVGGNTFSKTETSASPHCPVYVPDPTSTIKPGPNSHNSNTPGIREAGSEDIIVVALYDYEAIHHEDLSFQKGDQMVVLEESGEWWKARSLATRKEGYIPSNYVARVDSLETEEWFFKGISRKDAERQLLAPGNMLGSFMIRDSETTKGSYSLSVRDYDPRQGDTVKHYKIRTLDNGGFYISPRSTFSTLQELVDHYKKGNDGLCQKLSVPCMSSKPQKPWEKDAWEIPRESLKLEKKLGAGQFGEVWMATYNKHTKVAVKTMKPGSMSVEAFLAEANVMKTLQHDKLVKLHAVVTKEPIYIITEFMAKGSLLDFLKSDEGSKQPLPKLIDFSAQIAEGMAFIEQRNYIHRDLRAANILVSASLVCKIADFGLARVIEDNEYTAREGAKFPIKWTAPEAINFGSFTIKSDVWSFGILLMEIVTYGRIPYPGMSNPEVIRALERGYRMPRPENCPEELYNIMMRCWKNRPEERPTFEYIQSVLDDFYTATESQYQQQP
Runt-SMMHC FRET: Runt domain-CBFb-SMMHC interaction inhibition; Cerulean-Runt/Venus-CBFb-SMMHC FRET ratio 530/480, 1 h; inhibition, % at 20 µM; 0.74% of 220,000 active; AID 1434;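 active = mean inhibition across duplicate retests at 20 µM reaching about 50%, limit read from the data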;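 note: 0% = DMSO wells and 100% = wells with excess untagged CBFb-SMMHC; inhibitors lower the FRET ratio by blocking Runt binding to CBFb-SMMHC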
Hck Nef conf: Hck-Nef kinase inhibition, confirmation. shares compounds with Hck Nef HTS. Recombinant Hck-YEEI:Nef, Z-Lyte FRET kinase assay. calls only at 10 µM. 28% of 1,300 active. AID 463188;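 active = average inhibition of at least 50%, with Z-scores no higher than 3 in both the phospho-tyrosine peptide and fluorescence counterscreens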
An asterisk follows results filed as active; i = inactive; ? = inconclusive; . = no result given; + = active, no number. In the library only some 2.9% were active in any assay of this set; here they are far more common.

SMILES | Runt-CBFb FRET | RBBP9 inhibitor | M18AAP inhibitor | RanGTP-Imp inh | Hck Nef HTS | Runt-SMMHC FRET | Hck Nef conf
Clc1ccc(C2=NN(c3ccccc3)C(c3ccco3)C2)cc1 (stereo unspecified) | 15.6 | 2.3 | 6.5 | 8.4 | 60.2* | 84.5 | i
CCCCC(=O)Nc1sc2c(c1-c1nc3ccccc3s1)CCN(C(C)=O)C2 | 2.5 | -4.1 | 10.1 | . | 66.0* | -1.5 | .
Cc1ccc(OCc2nnc(NC(=O)c3cccnc3)s2)cc1 | 0.2 | -3.6 | 0.7 | -1.6 | 25.7 | -3.5 | .
COc1ccc2cc3cc(C(=O)Nc4ccc5c(c4)OCCO5)oc3nc2c1 | -7.0 | -10.2 | -1.6 | -1.4 | 51.8* | -40.7 | i
O=c1c2c(-c3ccc(Cl)cc3)csc2ncn1/N=C/c1cccc([N+](=O)[O-])c1O | -3.7 | 8.9 | 0.7 | 3.6 | 88.8* | -1.6 | +
COc1c(C)cc(C(=O)C2CCCN(S(=O)(=O)N(C)C)C2)cc1C (stereo unspecified) | . | . | -1.9 | 3.7 | . | . | .
Nc1cc2ccncc2c2ccccc12 | 11.5 | -1.4 | 2.3 | 11.2 | 52.4* | 27.9 | i
CCC(C)C(NC(=O)c1ccccc1NC(=O)c1ccc(OC)cc1)C(=O)NCc1ccco1 (stereo unspecified) | -0.9 | -8.2 | -0.6 | 1.7 | 68.9* | -1.6 | +
CCOC(=O)Cc1c(C)c2c(O)cc(O)cc2oc1=O | 39.6 | 3.0 | -8.9 | 8.5 | 50.0* | 67.6* | i
CC1=CC(C)[C@H](/C=N/n2c(=O)[nH]c3c([nH]c4ccc(Br)cc43)c2=O)C(C)C1 (stereo partly specified) | . | -9.8 | 3.2 | -55.0 | 60.7* | 4.5 | i
Cc1ccc(C(=O)NC(NC(=O)c2ccc(C)cc2)c2cccc([N+](=O)[O-])c2)cc1 | 0.7 | -7.2 | -6.6 | 2.4 | 5.5 | 3.2 | .
COc1ccc(S(=O)(=O)N2CCOC2CNC(=O)C(=O)NCCCN2CCOCC2)cc1OC (stereo unspecified) | . | . | -4.4 | -2.0 | . | . | .
N#Cc1c(-c2cccs2)nc(SCc2ccc(Cl)cc2)[nH]c1=O | -1.3 | -24.4 | -7.0 | -3.2 | 69.4* | -11.1 | +
Cc1ccc(CNC(=O)C2CCN(c3nnc(N4CCCC4=O)s3)CC2)cc1 | . | . | -3.7 | -1.3 | . | . | .
Cc1cc(C)c2nc(-c3ccccn3)cc(C(=O)Nc3ccc(S(=O)(=O)Nc4onc(C)c4C)cc3)c2c1 | 2.9 | -5.2 | 10.5 | -4.4 | 71.0* | -13.8 | +
COc1cccc(-c2ccc3nnc(SCC(=O)Nc4ccc(NC(C)=O)cc4)n3n2)c1 | . | . | . | -4.2 | . | . | .
Cn1cnnc1Sc1nc2ccccc2nc1NS(=O)(=O)c1ccccc1 | 9.4 | 3.5 | 0.3 | 10.2 | -6.5 | 27.6 | .
O=C(O)c1ccc(N/N=C/c2ccc(-c3cc(Cl)ccc3Cl)o2)cc1 | 69.8* | -4.6 | -10.8 | 83.3* | 45.4 | 80.3* | .
O=C(c1cc(S(=O)(=O)N2CCOCC2)ccc1F)N(CCc1ccccc1)Cc1ccccc1 | . | . | . | 5.7 | . | . | .
O=C(NNc1cc(N2CCOCC2)nc(N2CCOCC2)n1)C12CC3CC(CC(C3)C1)C2 | -3.5 | -12.7 | 2.0 | 57.0* | -2.3 | -1.1 | .
CC(C)[C@H](CO)N(Cc1cccc(F)c1)c1nc(Nc2cccc(Cl)c2)c2ncn(C(C)C)c2n1 | 2.4 | . | . | 0.2 | 68.0* | 3.1 | +
C=CCN1C(=O)/C(=C\c2cccc(OC(=O)c3ccco3)c2)SC1=S | . | . | 9.4 | -4.0 | . | . | .
COc1cccc(-c2cc(C(F)(F)F)n3nc(N)nc3n2)c1 | 3.0 | -6.7 | 2.8 | 3.4 | 1.3 | 3.6 | .
COc1ccc(C(=O)N2CCCC(C(=O)N3CCCCCC3)C2)cc1 (stereo unspecified) | -0.9 | -8.2 | -10.6 | -0.5 | 56.9* | 2.0 | i
CCN(CC)c1ccc(-c2nn3c(-c4ccccc4OC)nnc3s2)cc1 | 5.0 | -10.5 | 0.1 | 7.8 | 50.7* | 25.5 | i
SMILES | Runt-CBFb FRET | RBBP9 inhibitor | M18AAP inhibitor | RanGTP-Imp inh | Hck Nef HTS | Runt-SMMHC FRET | Hck Nef conf
C=CCc1c(OC)ccc2c1c(S(=O)(=O)c1ccc(C)cc1)cn2COC | . | . | -0.1 | -3.8 | . | . | .
Cn1c(CNC(=O)c2ccco2)nnc1SCC(=O)Nc1ccc(Cl)cc1 | . | . | . | 2.8 | . | . | .
CCN1/C(=C\C=C(C(C)=O)C(C)=O)Sc2ccccc21 | -81.2 | -11.2 | 2.7 | 3.3 | 10.9 | -174.6 | .
CC(=O)Nc1ccc2ccccc2c1 | 1.7 | -5.0 | -6.6 | 2.0 | -1.9 | 2.7 | .
Cc1nnc(SCC(=O)N2N=C(c3ccc(Cl)cc3)CC2c2ccco2)[nH]c1=O (stereo unspecified) | 22.9 | -2.6 | 8.9 | -1.3 | 50.4* | 24.7 | i
CCOC(=O)C1=C(N)Oc2cc(O)ccc2C1c1ccc(Br)cc1 (stereo unspecified) | . | . | -8.2 | 3.5 | . | . | .
S=c1[nH]nc(-c2ccco2)n1-c1ccc(Br)cc1 | . | . | . | -3.0 | . | . | .
CC(C)(C)c1ccc(C(=O)CC(Sc2ccc(Cl)cc2)C(=O)O)cc1 (stereo unspecified) | 47.1 | -3.0 | -30.6 | -2.2 | 76.8* | 42.6 | i
N#Cc1cccc(NC(=O)COC(=O)c2cccc(N3C(=O)c4ccccc4C3=O)c2)c1 | -3.4 | -11.7 | 3.0 | 2.2 | 56.3* | 3.3 | i
COc1cc(OC)cc(C(=O)NC(C)CNc2ccc(Cl)cc2[N+](=O)[O-])c1 (stereo unspecified) | . | . | 8.0 | -1.7 | . | . | .
COc1cc2[nH]c(=S)n(Cc3cccs3)c(=O)c2cc1OC | -1.2 | -3.9 | -1.8 | ? | 58.9* | -4.2 | i
CC(C)OC(=O)CC(=O)CSc1nc2c(c(-c3cccs3)c1C#N)CCC2 | 6.1 | -2.8 | -0.7 | ? | 5.1 | 7.4 | .
Cc1cccc2c(=O)cc(C)n(CC(N)=O)c12 | -1.1 | -8.3 | -3.3 | 0.7 | 11.2 | -6.3 | .
COC(=O)C1=C(C)N(Cc2ccc(C)cc2)C(=O)/C1=C\c1ccc(O)c(OC)c1 | 27.1 | -0.1 | 8.9 | -3.2 | -0.9 | 6.2 | .
Cc1ccc(S(=O)(=O)/N=C2\C=C(Nc3cccc(C(=O)O)c3)C(=O)c3ccccc32)cc1 | . | . | 5.6 | 2.1 | . | . | .
Cc1ccc(-c2nn3c(C)nnc3s2)cc1NC(=O)c1ccc(-c2ccc(Cl)cc2Cl)o1 | 0.0 | -14.5 | -8.0 | . | 50.2* | -8.7 | +
COC(=O)C1=C(N)Oc2cc(C)n(Cc3ccncc3)c(=O)c2C1c1cccnc1 (stereo unspecified) | . | -12.5 | -13.8 | -2.6 | -0.8 | . | .
